Published values of several laboratories.
In brackets after ≈: the same amount, converted by molar mass.
Organism: Bacillus subtilis

SMILES | test | test system | setting | endpoint | result
CCCCCCCCCCCCCCCC(=O)NS(=O)(=O)Oc1ccc(OC)cc1 | microbial growth | ATCC23857 | – | MIC | 3.12 µg/mL (≈ 7.06 µM)
CCCCCCCCCCCC(=O)OC[C@H]1O[C@@H](n2cc(C)c(=O)[nH]c2=O)C[C@@H]1OC(=O)c1ccc(C(C)(C)C)cc1 | microbial killing, broth dilution | – | – | MBC | 16 µg/mL
CC(C)CCCCCCCCCCCCc1cc(O)cc(O)c1 | microbial growth | – | – | IC50 | 54.6 µM
Cc1c(NN=C(C#N)C2=NC(=O)CS2)c(=O)n(-c2ccccc2)n1C | microbial killing, broth dilution | – | – | MBC | 2 µg/mL
CC1(C)S[C@@H]2[C@H](NC(=O)[C@H](N)c3ccccc3)C(=O)N2[C@H]1C(=O)O | microbial growth, well diffusion | ATCC6633 | 60000 µg/mL | inhibition zone | 31 mm
CCC1C(=NOCc2cc(-c3ccc(Cl)cc3)no2)CC(c2ccccc2)OC1c1ccccc1 (stereo not shown) | microbial growth, broth dilution | MTCC121 | 24 h | MIC | 12.5 µg/mL (≈ 25.7 µM)
CCCCCCCC/C=C\CCCCCCCC(=O)C(F)(F)P(=O)(O)O | microbial growth | ATCC23857 | – | MIC | > 200 µg/mL
CC(C)CCCCCCCCCCCCCCCc1cc(O)cc(O)c1 | microbial growth | – | – | IC50 | 14.5 µM
CCCCCCCCCCCCCCCC(=O)CP(=O)(O)O | microbial growth | ATCC23857 | – | MIC | 25 µg/mL (≈ 74.8 µM)
CCCCCCCCCCCCCCCc1cc(O)cc(O)c1 | microbial growth | – | – | IC50 | 26.7 µM
CC1C(=NOCc2cc(-c3ccc(Cl)cc3)no2)CC(c2ccccc2)OC1c1ccccc1 (stereo not shown) | microbial growth, broth dilution | MTCC121 | 24 h | MIC | 12.5 µg/mL (≈ 26.4 µM)
O=C(O)c1cn(C2CC2)c2cc(N3CCNCC3)c(F)cc2c1=O | microbial killing | – | – | MBC | 19 µM
CCCCCCCCCCCC(=O)NP(=O)(O)O | microbial growth | ATCC23857 | – | MIC | > 200 µg/mL
CCC(CCCCCCCCCCc1cc(O)cc(O)c1)C(C)C (stereo not shown) | microbial growth | – | – | IC50 | 3.44 µM
O=C(CCCCC1CCCCC1)NP(=O)(O)O | microbial growth | ATCC23857 | – | MIC | > 200 µg/mL
CCCCCCCCCCCC(=O)OC[C@H]1O[C@@H](n2cc(C)c(=O)[nH]c2=O)C[C@@H]1O | microbial killing, broth dilution | – | – | MBC | 16 µg/mL
